{
  "source": "ChEMBL document CHEMBL4257441",
  "about": "“Protection effect of intracellular melanin from Lachnum YM156 and Haikunshenxi capsule combination on adenine-induced chronic renal failure in mice” (Medchemcomm, 2017)",
  "key": {"Mus musculus [1]": {"test_system": "Mus musculus", "assay": "Protective effect against adenine-induced chronic renal failure in Kunming mouse assessed as weight growth rate at 100 mg/kg, ig qd administered for 4 successive weeks measured 24 hrs post last dose (reference value: 32.42 +/- 1.43%)", "assay_type": "functional", "summary_of_the_method": "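Male Kunming mice (20 ± 5 g) were housed on a 12 h light/dark cycle at 18–20 °C. Chronic renal failure was induced by long-term dietary adenine. The melanin was given orally at 100 or 200 mg kg–1, alone or with Haikunshenxi capsule as positive drug, with ten mice per group. Weight growth rate (%) and kidney index (mg g–1) were recorded.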"}, "Mus musculus [2]": {"test_system": "Mus musculus", "assay": "Protective effect against adenine-induced chronic renal failure in Kunming mouse assessed as weight growth rate at 200 mg/kg, ig qd administered for 4 successive weeks measured 24 hrs post last dose (reference value: 32.42 +/- 1.43%)", "assay_type": "functional", "summary_of_the_method": "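Male Kunming mice (20 ± 5 g) kept on a 12 h light/dark cycle at 18–20 °C on a standard diet. CRF induced by chronic dietary adenine. Test material given orally at 100 or 200 mg kg–1, alone or with Haikunshenxi capsule, alongside normal, model and capsule-only groups; ten mice per group. Weight growth rate recorded in %, kidney index in mg g–1.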"}, "Mus musculus [3]": {"test_system": "Mus musculus", "assay": "Protective effect against adenine-induced chronic renal failure in Kunming mouse assessed as nephridial SOD levels at 100 mg/kg, ig qd administered for 4 successive weeks by hydroxylamine method (reference value: 30.45 +/- 1.12 U/mg)", "assay_type": "functional"}, "Mus musculus [4]": {"test_system": "Mus musculus", "assay": "Protective effect against adenine-induced chronic renal failure in Kunming mouse assessed as nephridial SOD levels at 100 mg/kg, ig qd administered for 4 successive weeks with haikunshenxi capsule by hydroxylamine method (reference value: 30.45 +/- 1.12 U/mg)", "assay_type": "functional"}, "Mus musculus [5]": {"test_system": "Mus musculus", "assay": "Protective effect against adenine-induced chronic renal failure in Kunming mouse assessed as nephridial GSH-PX levels at 200 mg/kg, ig qd administered for 4 successive weeks by colorimetric method (reference value: 688.45 +/- 12.67 U/L)", "assay_type": "functional"}, "Mus musculus [6]": {"test_system": "Mus musculus", "assay": "Protective effect against adenine-induced chronic renal failure in Kunming mouse assessed as nephridial GSH levels at 100 mg/kg, ig qd administered for 4 successive weeks with haikunshenxi capsule by colorimetric method (reference value: 3.05 +/- 0.11 mg/g)", "assay_type": "functional"}, "Mus musculus [7]": {"test_system": "Mus musculus", "assay": "Protective effect against adenine-induced chronic renal failure in Kunming mouse assessed as nephridial GSH levels at 200 mg/kg, ig qd administered for 4 successive weeks with haikunshenxi capsule by colorimetric method (reference value: 3.05 +/- 0.11 mg/g)", "assay_type": "functional"}, "Mus musculus [8]": {"test_system": "Mus musculus", "assay": "Protective effect against adenine-induced chronic renal failure in Kunming mouse assessed as nephridial MDA levels at 100 mg/kg, ig qd administered for 4 successive weeks by thiobarbituric acid method (reference value: 5.05 +/- 0.15 nmol/ml)", "assay_type": "functional"}, "Mus musculus [9]": {"test_system": "Mus musculus", "assay": "Protective effect against adenine-induced chronic renal failure in ig dosed Kunming mouse assessed as increase in nephridial GSH-PX levels administered as qd for 4 successive weeks by colorimetric method", "assay_type": "functional, organism-based", "summary_of_the_method": "(§1)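 Male Kunming mice (20 ± 5 g) given dietary adenine to induce CRF, then dosed orally at 100 or 200 mg kg–1, with or without Haikunshenxi capsule; n = 10 per group. Kidney homogenate assayed for SOD and CAT (U mg–1 protein), GSH-Px (U L–1), GSH (mg g–1 protein) and MDA (nmol mL–1).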"}, "Mus musculus [10]": {"test_system": "Mus musculus", "assay": "Protective effect against adenine-induced chronic renal failure in ig dosed Kunming mouse assessed as increase in nephridial GSH-PX levels administered as qd for 4 successive weeks with haikunshenxi capsule by colorimetric method", "assay_type": "functional, organism-based", "summary_of_the_method": "as §1"}, "Mus musculus [11]": {"test_system": "Mus musculus", "assay": "Protective effect against adenine-induced chronic renal failure in ig dosed Kunming mouse assessed as increase in nephridial GSH levels administered as qd for 4 successive weeks with haikunshenxi capsule by colorimetric method", "assay_type": "functional, organism-based", "summary_of_the_method": "as §1"}, "Mus musculus [12]": {"test_system": "Mus musculus", "assay": "Protective effect against adenine-induced chronic renal failure in Kunming mouse assessed as nephridial TNF-alpha levels at 200 mg/kg, ig qd administered for 4 successive weeks (reference value: 250.15 +/- 8.10 pg/ml)", "assay_type": "functional"}, "Mus musculus [13]": {"test_system": "Mus musculus", "assay": "Protective effect against adenine-induced chronic renal failure in Kunming mouse assessed as nephridial IL-1beta levels at 200 mg/kg, ig qd administered for 4 successive weeks with haikunshenxi capsule (reference value: 18.34 +/- 0.25 pg/ml)", "assay_type": "functional"}, "Mus musculus [14]": {"test_system": "Mus musculus", "assay": "Protective effect against adenine-induced chronic renal failure in Kunming mouse assessed as nephridial IL-6 levels at 200 mg/kg, ig qd administered for 4 successive weeks (reference value: 20.85 +/- 0.11 pg/ml)", "assay_type": "functional"}, "Mus musculus [15]": {"test_system": "Mus musculus", "assay": "Protective effect against adenine-induced chronic renal failure in Kunming mouse assessed as nephridial IL-6 levels at 200 mg/kg, ig qd administered for 4 successive weeks with haikunshenxi capsule (reference value: 20.85 +/- 0.11 pg/ml)", "assay_type": "functional"}, "Mus musculus [16]": {"test_system": "Mus musculus", "assay": "Protective effect against adenine-induced chronic renal failure in Kunming mouse assessed as nephridial iNOS levels at 100 mg/kg, ig qd administered for 4 successive weeks with haikunshenxi capsule (reference value: 1.98 +/- 0.12 U/mg)", "assay_type": "functional"}, "Mus musculus [17]": {"test_system": "Mus musculus", "assay": "Protective effect against adenine-induced chronic renal failure in ig dosed Kunming mouse assessed as decrease in nephridial IL-1beta levels administered as qd for 4 successive weeks", "assay_type": "functional, organism-based", "summary_of_the_method": "(§2)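 CRF model made by chronic dietary adenine in male Kunming mice (20 ± 5 g); oral dosing at 100 or 200 mg kg–1, alone or with Haikunshenxi capsule; ten mice per group. Kidney tissue TNF-α, IL-1β and IL-6 measured as pg per mg protein, and iNOS activity as U mg–1 protein.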"}, "Mus musculus [18]": {"test_system": "Mus musculus", "assay": "Protective effect against adenine-induced chronic renal failure in ig dosed Kunming mouse assessed as decrease in nephridial iNOS levels administered as qd for 4 successive weeks with haikunshenxi capsule", "assay_type": "functional, organism-based", "summary_of_the_method": "as §2"}, "Mus musculus [19]": {"test_system": "Mus musculus", "assay": "Protective effect against adenine-induced chronic renal failure in Kunming mouse assessed as reduction in renal tubular atrophy at 200 mg/kg, ig qd administered for 4 successive weeks by haematoxylin and eosin dye-based optical microscopic method", "assay_type": "functional, organism-based", "summary_of_the_method": "(§3)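 Kidneys were taken from male Kunming mice given an adenine diet plus oral melanin (100 or 200 mg kg–1), with or without Haikunshenxi capsule, ten per group. Histological sections were examined at 400× for glomeruli, tubules, adenine crystals, tubular atrophy and interstitial fibrosis.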"}, "Mus musculus [20]": {"test_system": "Mus musculus", "assay": "Protective effect against adenine-induced chronic renal failure in Kunming mouse assessed as reduction in interstitial fibrosis in kidney at 200 mg/kg, ig qd administered for 4 successive weeks by haematoxylin and eosin dye-based optical microscopic method", "assay_type": "functional, organism-based", "summary_of_the_method": "as §3"}, "Mus musculus [21]": {"test_system": "Mus musculus", "assay": "Protective effect against adenine-induced chronic renal failure in Kunming mouse assessed as reduction in number of adenine crystals at 200 mg/kg, ig qd administered for 4 successive weeks with haikunshenxi capsule by haematoxylin and eosin dye-based optical microscopic method", "assay_type": "functional, organism-based", "summary_of_the_method": "as §3"}, "Mus musculus [22]": {"test_system": "Mus musculus", "assay": "Protective effect against adenine-induced chronic renal failure in Kunming mouse assessed as reduction in renal tubular atrophy at 200 mg/kg, ig qd administered for 4 successive weeks with haikunshenxi capsule by haematoxylin and eosin dye-based optical microscopic method", "assay_type": "functional, organism-based", "summary_of_the_method": "as §3"}, "Mus musculus [23]": {"test_system": "Mus musculus", "assay": "Protective effect against adenine-induced chronic renal failure in ig dosed Kunming mouse assessed as reduction in kidney index administered as qd for 4 successive weeks measured 24 hrs post last dose"}},
  "note": "The source made the active and inactive calls. The calls are words filed in the database; no cut-off is given here.",
  "data": [
    {"smiles": "Cc1c(=O)c(=O)c2c3c[nH]c4c(C)c(=O)c(=O)c(c5c[nH]c1c52)c43", "values": [
      {"measurement": "Activity", "setting": "Mus musculus [1]", "result": 50.12, "unit": "%"},
      {"measurement": "Activity", "setting": "Mus musculus [2]", "result": 52.68, "unit": "%"},
      {"measurement": "Activity", "setting": "Mus musculus [3]", "result": 32.32, "unit": "U/mg"},
      {"measurement": "Activity", "setting": "Mus musculus [4]", "result": 46.52, "unit": "U/mg"},
      {"measurement": "Activity", "setting": "Mus musculus [5]", "result": 790.43, "unit": "U/L"},
      {"measurement": "Activity", "setting": "Mus musculus [6]", "result": 5.23, "unit": "mg/g"},
      {"measurement": "Activity", "setting": "Mus musculus [7]", "result": 5.38, "unit": "mg/g"},
      {"measurement": "Activity", "setting": "Mus musculus [8]", "result": 3.95, "unit": "nmol/mL"},
      {"measurement": "Activity", "setting": "Mus musculus [9]", "result": "Dose-dependent effect"},
      {"measurement": "Activity", "setting": "Mus musculus [10]", "result": "Dose-dependent effect"},
      {"measurement": "Activity", "setting": "Mus musculus [11]", "result": "Dose-dependent effect"},
      {"measurement": "Activity", "setting": "Mus musculus [12]", "result": 168.32, "unit": "pg/mL"},
      {"measurement": "Activity", "setting": "Mus musculus [13]", "result": 13.81, "unit": "pg/mL"},
      {"measurement": "Activity", "setting": "Mus musculus [14]", "result": 14.16, "unit": "pg/mL"},
      {"measurement": "Activity", "setting": "Mus musculus [15]", "result": 10.74, "unit": "pg/mL"},
      {"measurement": "Activity", "setting": "Mus musculus [16]", "result": 0.79, "unit": "U/mg"},
      {"measurement": "Activity", "setting": "Mus musculus [17]", "result": "Dose-dependent effect"},
      {"measurement": "Activity", "setting": "Mus musculus [18]", "result": "Dose-dependent effect"},
      {"measurement": "Activity", "setting": "Mus musculus [19]", "result": "Active"},
      {"measurement": "Activity", "setting": "Mus musculus [20]", "result": "Active"},
      {"measurement": "Activity", "setting": "Mus musculus [21]", "result": "Active"},
      {"measurement": "Activity", "setting": "Mus musculus [22]", "result": "Active"},
      {"measurement": "Activity", "setting": "Mus musculus [23]", "result": "Dose-dependent effect"}
    ]}
  ]
}
